The test system of one data set is Plasmodium falciparum. Briefly: Antiplasmodial activity after 48 hrs against chloroquine-resistant Plasmodium falciparum W2 in human erythrocytes by [3H]hypoxanthine uptake. The format is functional, organism-based. The procedure, abridged: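 Chloroquine-resistant W2 P. falciparum grown in RPMI 1640 with 6% human erythrocytes and 10% human serum, under 5% CO2, 5% O2, 90% N2 at 37°C. Sensitivity tested by semi-automated micro-dilution. [3H]hypoxanthine incorporation measured across compound concentrations, and IC50 derived from it.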

Data set [1] can be described thus: Toxicity in Plasmodium berghei infected ICR mice (Mus musculus) dosed intraperitoneally once daily for 4 days by Thompson test. The note with it: in vivo, ip. It is filed as organism-based.
Data set [2] in a line: Therapeutic index, ratio of MTD for Plasmodium berghei infected ICR mice (Mus musculus) to MCD for Plasmodium berghei. The note with it: read-out: TI.
The subject of another data set is Plasmodium berghei. Kind of data set: Antimalarial activity against Plasmodium berghei infected ICR mice (Mus musculus) daily oral or subcutaneous dose for 8 days by Thompson test. The note with it: for ED50: Plasmodium berghei, po or sc, 192 h.

Structures are written as SMILES. ≈ marks a conversion by molar mass, not a printed value.

The term IC50 denotes the point on the concentration scale where inhibition reaches its midpoint. Read a low IC50 as greater potency. What is called ED50 is the midpoint of the dose-response relation.

On to `O=C(C[C@H]1NCC[C@@H]1O)Cn1cnc2ccccc2c1=O`, for which the IC50 with Plasmodium falciparum stood at 0.56 ng/mL (≈ 1.95 nM). The same compound showed an MTD at 96 h in data set [1] of 144 mg/kg. Also, in data set [2], the selectivity ratio is 17. In the data set on Plasmodium berghei, this compound yielded an MCD of 8.4 mg/kg and an ED50 of 1.6 mg/kg.

As to `O=C(C[C@H]1NCC[C@@H]1O)Cn1cnc2cccnc2c1=O`, the IC50 in the data set on Plasmodium falciparum is 0.12 ng/mL (≈ 0.416 nM). This compound also came in with an MTD at 96 h in data set [1] of 345 mg/kg. Moreover, the selectivity ratio in data set [2] was determined as 111. Also, in the data set on Plasmodium berghei, the MCD came to 3.1 mg/kg and the ED50 was 0.44 mg/kg.

In the data set with Plasmodium falciparum, `O=C(C[C@H]1NCC[C@@H]1O)Cn1cnc2ccc(F)cc2c1=O` came in with an IC50 of 0.26 ng/mL (≈ 0.852 nM). The compound further gave an MTD at 96 h in data set [1] of 425 mg/kg. Moreover, the selectivity ratio in data set [2] is 63. In the data set on Plasmodium berghei, the MCD amounted to 6.8 mg/kg and the 50% effect level (ED50) was put at a dose of 1.1 mg/kg.

On to `O=C(C[C@H]1NCC[C@@H]1O)Cn1cnc2cccc(C(F)(F)F)c2c1=O`, for which, in the data set with Plasmodium falciparum, half-maximal inhibition (IC50) required 0.23 ng/mL (≈ 0.647 nM). Besides, in data set [1], the MTD at 96 h came out at 335 mg/kg. For the same compound, the selectivity ratio in data set [2] worked out at 71. For the same compound, in the data set with Plasmodium berghei, the MCD was found to be 4.7 mg/kg and the ED50 came out at 0.74 mg/kg.

Regarding `O=C(C[C@H]1NCC[C@@H]1OCc1ccccc1)Cn1cnc2cccnc2c1=O`, in the data set on Plasmodium falciparum, the IC50 was determined as 0.14 ng/mL (≈ 0.37 nM). In data set [1], this compound showed an MTD at 96 h of 102 mg/kg. Further, the selectivity ratio in data set [2] amounted to 132. Besides, in the data set on Plasmodium berghei, the MCD was found to be 0.77 mg/kg and it took a dose of 0.14 mg/kg to reach the 50% effect level (ED50).

Regarding `O=C(C[C@H]1NCC[C@@H]1O)Cn1cnc2cnccc2c1=O`, inhibition in the data set with Plasmodium falciparum was half-maximal at 0.31 ng/mL (≈ 1.08 nM) (IC50). Also, the MTD at 96 h in data set [1] worked out at 338 mg/kg. Besides, in data set [2], the selectivity ratio was determined as 51. In the data set with Plasmodium berghei, the MCD is 6.6 mg/kg and the ED50 amounted to 1.2 mg/kg.

In the case of `O=C(C[C@H]1NCC[C@@H]1O)Cn1cnc2ccc(F)c(F)c2c1=O`, half-maximal inhibition in the data set on Plasmodium falciparum (IC50) was put at 0.4 ng/mL (≈ 1.24 nM). This compound also gave an MTD at 96 h in data set [1] of 379 mg/kg. Further, the selectivity ratio in data set [2] came out at 43. In the data set with Plasmodium berghei, this compound displayed an MCD of 8.9 mg/kg and an ED50 of 1.7 mg/kg.

For the compound `O=C(C[C@H]1NCC[C@@H]1O)Cn1cnc2ccncc2c1=O`, inhibition in the data set with Plasmodium falciparum was half-maximal at 0.14 ng/mL (≈ 0.486 nM) (IC50). The MTD at 96 h in data set [1] is 310 mg/kg. For the same compound, the selectivity ratio in data set [2] is 107. In the data set on Plasmodium berghei, the MCD came to 2.9 mg/kg and it took a dose of 0.49 mg/kg to reach the 50% effect level (ED50).

In the data set with Plasmodium falciparum, `O=C(C[C@H]1NCC[C@@H]1O)Cn1cnc2ncccc2c1=O` yielded an IC50 of 0.34 ng/mL (≈ 1.18 nM). This compound also had an MTD at 96 h in data set [1] of 439 mg/kg. In data set [2], the selectivity ratio stood at 74. In the data set with Plasmodium berghei, this compound yielded an MCD of 5.9 mg/kg and an ED50 of 1.3 mg/kg.

In the data set on Plasmodium falciparum, `O=C(C[C@H]1NCC[C@@H]1O)Cn1cnc2cccc(F)c2c1=O` gave an IC50 of 0.29 ng/mL (≈ 0.95 nM). This compound also returned an MTD at 96 h in data set [1] of 399 mg/kg. In addition, in data set [2], the selectivity ratio amounted to 56. In the data set on Plasmodium berghei, this compound displayed an MCD of 7.1 mg/kg and an ED50 of 1 mg/kg.

As to `CC(C)(C)c1cccc2ncn(CC(=O)C[C@H]3NCC[C@@H]3O)c(=O)c12`, the IC50 in the data set on Plasmodium falciparum amounted to 2.9 ng/mL (≈ 8.44 nM). Moreover, in data set [1], the MTD at 96 h stood at 429 mg/kg. For the same compound, in data set [2], the selectivity ratio worked out at 11. Besides, in the data set on Plasmodium berghei, the MCD worked out at 39 mg/kg and the ED50 was found to be 8.7 mg/kg.

Take `O=C(C[C@H]1NCC[C@@H]1O)Cn1cnc2ccc(C(F)(F)F)cc2c1=O`: the midpoint of inhibition in the data set on Plasmodium falciparum, the IC50, lay at 0.28 ng/mL (≈ 0.788 nM). Further, in data set [1], the MTD at 96 h was 440 mg/kg. In addition, the selectivity ratio in data set [2] was 56. Also, in the data set with Plasmodium berghei, the MCD was found to be 7.9 mg/kg and the ED50 is 1.5 mg/kg.

On to `COc1cccc2c(=O)n(CC(=O)C[C@H]3NCC[C@@H]3O)cnc12`, for which the IC50 with Plasmodium falciparum was determined as 0.57 ng/mL (≈ 1.8 nM). Further, the MTD at 96 h in data set [1] came out at 51 mg/kg. Besides, the selectivity ratio in data set [2] worked out at 10. In the data set on Plasmodium berghei, this compound yielded an MCD of 4.9 mg/kg and an ED50 of 1.5 mg/kg.

In the data set on Plasmodium falciparum, `COc1ccc2c(=O)n(CC(=O)C[C@H]3NCC[C@@H]3O)cnc2c1` had an IC50 of 0.62 ng/mL (≈ 1.95 nM). This compound gave an MTD at 96 h in data set [1] of 55 mg/kg. Besides, in data set [2], the selectivity ratio was found to be 10. In the data set on Plasmodium berghei, this compound showed an MCD of 5.6 mg/kg and an ED50 of 1.7 mg/kg.

In the case of `CC(C)(C)c1ccc2ncn(CC(=O)C[C@H]3NCC[C@@H]3O)c(=O)c2c1`, the IC50 in the data set on Plasmodium falciparum turned out to be 3.4 ng/mL (≈ 9.9 nM). In data set [1], this compound registered an MTD at 96 h of 504 mg/kg. Besides, in data set [2], the selectivity ratio is 12. Besides, in the data set on Plasmodium berghei, the MCD is 42 mg/kg and the 50% effect level (ED50) was put at a dose of 10 mg/kg.

Compound `O=C(C[C@H]1NCC[C@@H]1OCc1ccccc1)Cn1cnc2cccc(C(F)(F)F)c2c1=O` had an IC50 in the data set with Plasmodium falciparum of 0.19 ng/mL (≈ 0.427 nM). The compound also had an MTD at 96 h in data set [1] of 88 mg/kg. Besides, the selectivity ratio in data set [2] turned out to be 128. Besides, in the data set on Plasmodium berghei, the MCD is 0.69 mg/kg and the ED50 came to 0.12 mg/kg.

In data set [1], `CCN(CC)CCCC(C)Nc1ccnc2cc(Cl)ccc12` (stereo not drawn) [CHLOROQUINE] gave an MTD at 96 h of 240 mg/kg. In the data set on Plasmodium berghei, this compound showed an MCD of 40 mg/kg and an ED50 of 4.5 mg/kg.

Take `O=C(C[C@@H]1NCCC[C@H]1O)Cn1cnc2ccccc2c1=O` [FEBRIFUGINE]: half-maximal inhibition in the data set with Plasmodium falciparum (IC50) required 0.76 ng/mL (≈ 2.52 nM). This compound also displayed an MTD at 96 h in data set [1] of 35 mg/kg. In data set [2], the selectivity ratio came out at 3. In the data set with Plasmodium berghei, the MCD is 12 mg/kg and the ED50 was determined as 2.3 mg/kg.
